Experimental data as given in ChEMBL document CHEMBL5247630, “Rational design of the zonulin inhibitor AT1001 derivatives as potential anti SARS-CoV-2” (Eur J Med Chem, 2022).
Non-standard residues stand in square brackets, D forms with d. Residues, ends and D or L forms follow the SMILES beside them. *: point of attachment. Hyp = O=C(O)[C@@H]1C[C@@H](O)CN1; Tic = O=C(O)[C@@H]1Cc2ccccc2CN1; Octanoyl = CCCCCCCC(=O)*; tBu = CC(C)(C)*

Columns and labels:
Human alphaherpesvirus 3 [1] = assay: Antiviral activity against thymidine kinase positive VZV OKA infected in HELF cells assessed as reduction in viral replication; format: functional, organism-based; conditions: Human alphaherpesvirus 3, OKA
Human alphaherpesvirus 3 [2] = assay: Antiviral activity against thymidine kinase deficient VZV 07-1 infected in HELF cells assessed as reduction in viral replication; format: functional, organism-based; conditions: Human alphaherpesvirus 3, 07-1, HELF
[3] = Cytotoxicity against HELF cells assessed as change in cell morphology; format: toxicity, cell-based; conditions: human
[4] = molecular target: T1, Replicase polyprotein 1ab (Severe acute respiratory syndrome coronavirus 2, UniProt P0DTD1); assay: Inhibition of C-terminal His6-tagged recombinant SARS-CoV-2 MPro transfected in Escherichia coli BL21 (DE3) using Dabcyl-KTSAVLQSGFRKM-E(Edans)-NH2 as substrate preincubated for 15 mins followed by substrate addition measured after 30 mins by FRET assay
Summary of the method: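 Recombinant Mpro (20 nM final) was preincubated 15 min at room temperature with compound.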

[5] = molecular target: T1, Replicase polyprotein 1ab; assay: Binding affinity to C-terminal His6-tagged recombinant SARS-CoV-2 MPro transfected in Escherichia coli BL21 (DE3) assessed as dissociation constant by Cheng-Prusoff equation analysis
SARS-CoV-2 [6] = assay: Antiviral activity against SARS-CoV-2 RG2674 infected in African green monkey Vero cells assessed as reduction in virus-induced cytopathic effect incubated for 5 days by microscopic analysis; format: functional, organism-based; conditions: Severe acute respiratory syndrome coronavirus 2, RG2674, Vero, 120 h
Vero = assay: Cytotoxicity against African green monkey Vero cells assessed as reduction in cell growth by Coulter counter analysis; format: toxicity, cell-based; conditions: chlorocebus sabaeus
Summary of the method: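 Mock-infected Vero CCL81 cultures were treated with the compound dilution series in DMEM 2% FCS for 5 days at 37 °C.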

SARS-CoV-2 [7] = assay: Antiviral activity against SARS-CoV-2 NVDBB-2220 infected in African green monkey Vero cells assessed as reduction in virus-induced cytopathic effect incubated for 5 days by microscopic analysis; format: functional, organism-based; conditions: Severe acute respiratory syndrome coronavirus 2, NVDBB-2220, Vero, 120 h
[8] = Cytotoxicity against African green monkey Vero cells assessed as change in cell morphology by microscopic analysis; format: toxicity, cell-based; conditions: chlorocebus sabaeus
Summary of the method: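 Vero CCL81 cells were run in parallel with the antiviral assay in DMEM 2% FCS for 5 days at 37 °C. The value is the minimum concentration causing a microscopically detectable change in cell morphology.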

SARS-CoV-2 [9] = assay: Antiviral activity against SARS-CoV-2 UC-1074 infected in African green monkey Vero cells assessed as reduction in virus-induced cytopathic effect incubated for 5 days by microscopic analysis; format: functional, organism-based; conditions: Severe acute respiratory syndrome coronavirus 2, UC-1074, Vero, 120 h
Human betaherpesvirus 5 [10] = assay: Antiviral activity against HCMV Davis infected in HELF cells assessed as reduction in viral replication; format: functional, organism-based; conditions: Human betaherpesvirus 5, Davis
Human betaherpesvirus 5 [11] = assay: Antiviral activity against HCMV AD-169 infected in HELF cells assessed as reduction in viral replication; format: functional, organism-based; conditions: Human betaherpesvirus 5, AD-169, HELF
[12] = AUCt/dose in C57BL6 mouse at 10 mg/kg, po; format: ADME, organism-based; conditions: in vivo
Summary of the method: (§1)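 Male C57BL6 mice, 6–8 weeks, 3 per group, single intranasal dose (0.5 mg/kg at 1.0 mg/mL; 1.25 mg/kg at 2.5 mg/mL) or oral dose (10 mg/kg at 1.0 mg/mL; 25 mg/kg at 2.5 mg/mL). Blood collected at 0.25, 1, 2, 4, 8 and 24 h. Cmax, Tmax and AUCt/dose were taken from plasma concentrations, given with SD.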

[13] = Cmax in C57BL6 mouse at 25 mg/kg, po; format: ADME, organism-based; set-up: dose 25 mg/kg, route po; conditions: in vivo; summary of the method: as §1
[14] = AUCt/dose in C57BL6 mouse at 1.25 mg/kg, INH; format: ADME, organism-based; conditions: in vivo, inhaled_or_intranasal; summary of the method: as §1
[15] = Cmax in C57BL6 mouse at 10 mg/kg, po; format: ADME, organism-based; set-up: dose 10 mg/kg, route po; conditions: in vivo; summary of the method: as §1
[16] = molecular target: T1, Replicase polyprotein 1ab; assay: Binding affinity to C-terminal His6-tagged recombinant SARS-CoV-2 MPro expressed in Escherichia coli BL21 (DE3) assessed as dissociation constant by ITC assay
Summary of the method: (§2)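 E. coli BL21(DE3) Mpro, made untagged by 3C cleavage and SEC, was dialysed into 25 mM Tris-HCl pH 7.6, 20 mM NaCl, 1 mM TCEP. 20–25 µM protein in the cell was titrated with 160–250 µM compound at 28 °C, 0.5% DMSO on both sides, 2.5 µL injections every 180 s. One-site fit with stoichiometry fixed at 1 gave ΔH, ΔS and KD.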

[17] = Tmax in C57BL6 mouse at 25 mg/kg, po; format: ADME, organism-based; conditions: in vivo; summary of the method: as §1
[18] = Selectivity index, ratio of EC50 for antiviral activity against SARS-CoV-2 RG2674 infected in African green monkey Vero cells to EC50 for antiviral activity against SARS-CoV-2 UC-1074 infected in African green monkey Vero cells; format: toxicity
[19] = Tmax in C57BL6 mouse at 1.25 mg/kg, INH; format: ADME, organism-based; conditions: in vivo, inhaled_or_intranasal; summary of the method: as §1
[20] = Selectivity index, ratio of EC50 for antiviral activity against SARS-CoV-2 RG2674 infected in African green monkey Vero cells to EC50 for antiviral activity against SARS-CoV-2 NVDBB-2220 infected in African green monkey Vero cells; format: toxicity
[21] = molecular target: Replicase polyprotein 1ab (Severe acute respiratory syndrome coronavirus 2) (UniProt P0DTD1); assay: Binding affinity to C-terminal His6-tagged recombinant SARS-CoV-2 MPro expressed in Escherichia coli BL21 (DE3) assessed as change in entropy by ITC assay; summary of the method: as §2
[22] = molecular target: Replicase polyprotein 1ab (Severe acute respiratory syndrome coronavirus 2) (UniProt P0DTD1); assay: Binding affinity to C-terminal His6-tagged recombinant SARS-CoV-2 MPro expressed in Escherichia coli BL21 (DE3) assessed as change in gibbs free energy by ITC assay
[23] = Tmax in C57BL6 mouse at 0.5 mg/kg, INH; format: ADME, organism-based; conditions: in vivo, inhaled_or_intranasal; summary of the method: as §1
[24] = AUCt/dose in C57BL6 mouse at 0.5 mg/kg, INH measured for 0.25 to 24 hrs; format: ADME, organism-based; conditions: in vivo, inhaled_or_intranasal, time 0.25-24 hrs; summary of the method: as §1
[25] = Cmax in C57BL6 mouse at 1.25 mg/kg, INH; format: ADME, organism-based; set-up: dose 1.25 mg/kg, route inh; conditions: in vivo, inhaled_or_intranasal; summary of the method: as §1
[26] = molecular target: Replicase polyprotein 1ab (Severe acute respiratory syndrome coronavirus 2) (UniProt P0DTD1); assay: Binding affinity to C-terminal His6-tagged recombinant SARS-CoV-2 MPro expressed in Escherichia coli BL21 (DE3) assessed as change in enthalpy by ITC assay; summary of the method: as §2
[27] = AUCt/dose in C57BL6 mouse at 25 mg/kg, po; format: ADME, organism-based; conditions: in vivo; summary of the method: as §1
[28] = Tmax in C57BL6 mouse at 10 mg/kg, po; format: ADME, organism-based; conditions: in vivo; summary of the method: as §1
[29] = Cmax in C57BL6 mouse at 0.5 mg/kg, INH measured for 0.25 to 24 hrs; format: ADME, organism-based; set-up: time lower 0.25 hrs, dose 0.5 mg/kg, time upper 24 hrs, route inh; conditions: in vivo, inhaled_or_intranasal; summary of the method: as §1

With `O=c1[nH]c(=O)n([C@H]2C[C@H](O)[C@@H](CO)O2)cc1/C=C/Br` [BRIVUDINE] the EC50 (Human alphaherpesvirus 3 [1]) was 0.17 µM, the EC50 (Human alphaherpesvirus 3 [2]) was 4.53 µM and the MCC [3] was greater than 300 µM.
With `O=C[C@H](Cc1c[nH]cn1)NC(=O)[C@H](Cc1c[nH]cn1)NC(=O)[C@@H]1Cc2ccccc2CN1` (H-[Tic]-His-His-aldehyde) the IC50 [4] was 37.8 µM and the Kd [5] was 18.9 µM.
`CC(C)(C)O[C@H]1CN[C@H](C(=O)N[C@@H](Cc2c[nH]cn2)C(=O)N[C@H](C=O)Cc2c[nH]cn2)C1` (H-[Hyp](tBu)-His-His-aldehyde) gave an IC50 [4] greater than 170 µM and a Kd [5] greater than 85 µM.
For `CCC(CC)COC(=O)[C@H](C)N[P@](=O)(OC[C@H]1O[C@@](C#N)(c2ccc3c(N)ncnn23)[C@H](O)[C@@H]1O)Oc1ccccc1`, the EC50 (SARS-CoV-2 [6]) was 1.3 µM, the CC50 (Vero) was 70.6 µM and the EC50 (SARS-CoV-2 [7]) was 0.2 µM. It also gave an MCC [8] of 80 µM and an EC50 (SARS-CoV-2 [9]) of 0.89 µM.
`Nc1ccn(C[C@@H](CO)OCP(=O)(O)O)c(=O)n1` [CIDOFOVIR] gave an EC50 (Human betaherpesvirus 5 [10]) of 0.25 µM and an EC50 (Human betaherpesvirus 5 [11]) of 1.08 µM.
Molecule `CC(C)C[C@@H](C=O)NC(=O)[C@H](Cc1ccccc1)NC(=O)[C@@H]1Cc2ccccc2CN1` (H-[Tic]-Phe-Leu-aldehyde) has an IC50 [4] greater than 425 µM and a Kd [5] greater than 213 µM.
In the case of `CCCCCCCC(=O)NCC(=O)N[C@@H](Cc1ccccc1)C(=O)N[C@H](C=O)Cc1c[nH]cn1` (Octanoyl-Gly-Phe-His-aldehyde), the AUCt/dose [12] is reported as 3.07 kg·ng·h/mL/mg, the IC50 [4] is reported as 2.37 µM and the EC50 (SARS-CoV-2 [6]) is reported as 39.9 µM. The Cmax [13] was 33.7 ng/mL, the EC50 (Human betaherpesvirus 5 [10]) was greater than 100 µM and the AUCt/dose [14] was 150.62 kg·ng·h/mL/mg. For the same molecule, the Cmax [15] was 22.72 ng/mg, the Kd [16] was 0.425 µM and the Tmax [17] was 30 min. For the same molecule, the “Ratio EC50” value [18] was 8, the Tmax [19] was 15 min and the “Ratio EC50” value [20] was 8. The CC50 (Vero) was greater than 100 µM, the EC50 (SARS-CoV-2 [7]) was 5.2 µM and the -TdeltaS [21] was 7.6 kcal/mol. It also gave a deltaG [22] of -8.8 kcal/mol, a Tmax [23] of 15 min and an AUCt/dose [24] of 188.05 kg·ng·h/mL/mg. It also gave a Cmax [25] of 325.95 ng/mL, an EC50 (Human alphaherpesvirus 3 [1]) greater than 100 µM and an EC50 (Human betaherpesvirus 5 [11]) greater than 20 µM. The deltaH [26] was -16.4 kcal/mol, the EC50 (Human alphaherpesvirus 3 [2]) was greater than 100 µM and the MCC [8] was no less than 100 µM. For the same molecule, the AUCt/dose [27] was 2 kg·ng·h/mL/mg, the Tmax [28] was 45 min and the Kd [5] was 1.19 µM. It also gave an EC50 (SARS-CoV-2 [9]) of 5 µM, a Cmax [29] of 177.97 ng/mL and an MCC [3] greater than 100 µM.
